The source of these data is PMC9050490 (RSC Advances, 2020).

Test [1] has as its system HepG2 cells. As to the kind of experiment: MTT antiproliferative assay, HepG2. Format: cell-based, human. The essentials:
(§1)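 Cells were pre-incubated 24 h at 37 °C under 5% CO2, then exposed to a range of test compound concentrations dissolved in culture medium. MTT (5 mg mL−1 solution) was added for 4 h and formazan dissolved in DMSO. Absorbance was read at 630 nm. IC50 came from a non-linear curve fit, and growth inhibition was also reported.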

Test [2] deals with Karpas299 cells. As to the kind of experiment: MTT antiproliferative assay, Karpas299. The format is cell-based. The essentials:
as §1

Test [3] has as its system MCF-7 cells. As to the kind of experiment: MTT antiproliferative assay, MCF-7. Format: cell-based. The following applies: Homo sapiens, MCF7, read-out: Antiproliferative activity IC50. In outline: as §1
A general note: Formazan colour is commonly taken as a measure of viable cells.

Test [4] concerns A549 cells. As to the kind of experiment: MTT antiproliferative assay, A549. The following applies: Homo sapiens, A549, read-out: Antiproliferative activity IC50. Format: cell-based. The essentials: as §1
Test [5] concerns PC-3 cells. Description: MTT antiproliferative assay, PC-3. Format: cell-based. Particulars: Homo sapiens, PC-3, read-out: Antiproliferative activity IC50. In outline: as §1

As a reminder, the IC50 is the midpoint of a concentration-inhibition curve. The inhibition is the percentage by which the read-out fell short of the control.

Turning to `CC1(C)[C@@H](O)CC[C@]2(C)[C@H]3C(=O)C=C4[C@@H]5C[C@@](C)(C(=O)N6CCN(C(=O)c7ccc(Cl)cc7)CC6)CC[C@]5(C)CC[C@@]4(C)[C@]3(C)CC[C@@H]12` [Compound 4i, 3β-Hydroxy-30-(4-(4-chlorobenzoyl)-1-piperazinyl)-olean-12-ene-11,30-dione], the growth inhibition is recorded as 0.00% in test [1] (HepG2, 2 μg mL^−1, MTT); 19.10% in test [1] (HepG2, 20 μg mL^−1, MTT); 0.00% in test [2] (Karpas299, 2 μg mL^−1, MTT); 12.76% in test [2] (Karpas299, 20 μg mL^−1, MTT).

On to `C[C@@H](Oc1cc(-c2cnn(C3CCNCC3)c2)cnc1N)c1c(Cl)ccc(F)c1Cl` [Crizotinib], for which the half-maximal inhibitory concentration (IC50) was 4.09 µM in test [3]; 10.6 µM in test [1] (Homo sapiens, HepG2, read-out: Antiproliferative activity IC50); 2.82 µM in test [2] (Homo sapiens, KARPAS-299, read-out: Antiproliferative activity IC50); 1.49 µM in test [4]; 7.33 µM in test [5]. Also, the inhibition at 2 µg/mL in test [1] (Homo sapiens, HepG2, read-out: growth inhibition, HepG2, 2 μg mL^−1, MTT) came out at 27.1%. Further, the inhibition at 20 µg/mL in test [1] (Homo sapiens, HepG2, read-out: growth inhibition, HepG2, 20 μg mL^−1, MTT) was determined as 97.8%.
